Measured values taken from paper PMC7088158 (International Journal of Peptide Research and Therapeutics, 2006).

Columns and labels:
[1] = Aqueous solubility of the substrates; format: physicochemical; conditions: standard form (CFO-1 N-terminus, Lys(BHQ-2)-amide C-terminus)
[2] = molecular target: T1, Human erythrocyte calpain I (Homo sapiens, UniProt P07384); format: biochemical; conditions: pH 7.5
T1 sequence (P07384 1-714): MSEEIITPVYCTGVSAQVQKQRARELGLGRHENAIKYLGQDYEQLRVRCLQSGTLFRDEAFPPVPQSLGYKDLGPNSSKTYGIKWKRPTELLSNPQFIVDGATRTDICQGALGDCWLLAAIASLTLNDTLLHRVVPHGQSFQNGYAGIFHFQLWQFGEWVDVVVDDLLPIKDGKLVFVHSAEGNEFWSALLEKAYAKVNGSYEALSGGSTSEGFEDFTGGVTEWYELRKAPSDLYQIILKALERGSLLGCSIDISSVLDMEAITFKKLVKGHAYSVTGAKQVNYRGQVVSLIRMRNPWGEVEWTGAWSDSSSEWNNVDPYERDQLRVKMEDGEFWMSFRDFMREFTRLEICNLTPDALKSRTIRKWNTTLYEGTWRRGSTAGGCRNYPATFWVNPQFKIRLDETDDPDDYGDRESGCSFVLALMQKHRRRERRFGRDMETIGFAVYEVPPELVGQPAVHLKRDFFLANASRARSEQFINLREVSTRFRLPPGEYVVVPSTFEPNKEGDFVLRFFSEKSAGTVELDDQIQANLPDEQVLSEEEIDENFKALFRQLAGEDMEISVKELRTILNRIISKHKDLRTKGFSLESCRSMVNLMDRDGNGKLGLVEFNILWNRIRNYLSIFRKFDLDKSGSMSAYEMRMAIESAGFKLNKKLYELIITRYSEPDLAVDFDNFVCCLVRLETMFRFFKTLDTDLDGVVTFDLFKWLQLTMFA
T1 sequence (P04632 1-268 partner): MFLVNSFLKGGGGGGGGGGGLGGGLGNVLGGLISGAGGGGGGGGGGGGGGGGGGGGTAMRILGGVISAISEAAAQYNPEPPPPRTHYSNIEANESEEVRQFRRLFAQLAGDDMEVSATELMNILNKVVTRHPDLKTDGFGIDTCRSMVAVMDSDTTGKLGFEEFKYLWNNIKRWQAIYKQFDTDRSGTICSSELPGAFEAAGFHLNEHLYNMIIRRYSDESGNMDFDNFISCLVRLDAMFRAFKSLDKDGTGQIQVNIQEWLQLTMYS

[3] = tested on: primary hippocampal neurons; assay: Live cell imaging of probe entry and fluorescence in primary hippocampal neurons; format: cell-based, rat; conditions: cA 1 μM preloaded 30 min in Ca2+-free buffer, ionomycin 5 μM then CaCl2 0.2 mM
Method in brief: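 Hippocampal neurons from E18 rat hippocampi, papain-dissociated (2 mg/mL, 30 min, 37 °C), plated at 1 × 10^5 cells/well on poly-D-lysine cover glasses and used at 9–12 DIV. Medium was Neurobasal/B27 with 1% FBS and glutamate, half-replaced on days 4 and 7. Confocal imaging at 37 °C, 20× air objective, 543 nm excitation, 560–615 nm emission, frames every 1–2 min.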

[4] = tested on: trypsin; conditions: pH 7.5
[5] = molecular target: α-chymotrypsin (Bos taurus, UniProt P00766, DEL14-15/DEL147-148); conditions: pH 7.5
[6] = tested on: primary cortical neurons; assay: Live cell imaging of probe entry and fluorescence in primary cortical neurons; format: cell-based, rat; conditions: washed
Method in brief: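 Cortical neurons from E18 rat cortices, papain-dissociated (2 mg/mL, 30 min, 37 °C), plated at 1 × 10^5 cells/well on poly-D-lysine-coated chambered cover glasses in Neurobasal/B27 medium and used at 5 DIV. Confocal live imaging used a 20× air objective at 37 °C, with 543 nm excitation and emission collected at 560–615 nm. Frames were taken every 1–2 min.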

| Substance | Effectiveness as calpain substrate, in words [2] | Stability to chymotrypsin, in words [5] | other results |
| --- | --- | --- | --- |
| EVYGM*M* [cG] |  |  | Solubility, in words [1]: very poorly soluble |
| GSGTSS [cA] | proceeded only partially |  | Intracellular fluorescence on activation of calpain pathways by ionomycin [3]: fluorescence was observed |
| PLFAER [cW] | far superior calpain substrate compared to cA |  | Stability to trypsin, in words [4]: poor stability |
| PLGAERP [cXa] | rather similar as a calpain substrate to its parent | affected remarkably little |  |
| PLLAERP [cXb] | at least as an effective calpain substrate as its parent | considerably improved chymotryptic stability |  |
| PLLAERP [cXe] | improved calpain substrate | very much more stable to chymotrypsin | Intracellular fluorescence following ionomycin ([6]; cXe 2 μM 40 min, ionomycin 5 μM): increased intracellular fluorescence; Entry into cells without transporter sequence ([6]; cXe 2 μM preloaded 40 min, confocal imaging 37 °C): proved to enter cells without a transporter sequence |
| PLLAERP [cXf] |  | little improvement |  |
| PLLAERP [cXg] |  | significantly improved |  |
| PLVAERP [cXc] | dramatically reduced the effectiveness of calpain processing |  |  |
| VVQAGI [cM] |  |  | Solubility, in words [1]: very poorly soluble |
| VVTAEA [cJ] |  |  | Solubility, in words [1]: very poorly soluble |
